What was measured:
HT-29 [1] = assay: Drug metabolism in human HT-29 cells assessed as amount of drug metabolized for one log of cell kill at their CT10 concentration for 1 hr; format: ADME, cell-based; details: ht-29, 1 h
Method in brief: (§1)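 Stirred single-cell suspensions of anoxic HT29 cells are exposed for 3 h at a drug concentration giving roughly one log kill by 1 h. Clonogenic survival is followed, and extracellular drug is monitored by HPLC. Concentration-time data are fitted for the apparent first-order metabolic rate constant k_met, scaled to MCL cell density. CT₁₀ and M₁₀ (drug metabolized at 10% survival) are interpolated from the fitted PK/PD model.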

HT-29 [2] = assay: Cytotoxicity against human HT-29 cells assessed as AUC-time curve providing 10% surviving fraction by clonogenic assay; format: functional
HT-29 [3] = assay: Metabolic stability in human HT-29 multicellular layer assessed as apparent first-order rate constant under anoxic condition; format: ADME, cell-based; method in brief: as §1
SiHa [4] = assay: Hypoxic cytotoxicity ratio, ratio of aerobic IC50 to anoxic IC50 for human SiHa cells; format: functional
SiHa [5] = assay: Cytotoxicity against human SiHa cells after 4 hrs under strict hypoxic condition; format: functional, cell-based; details: Homo sapiens, SiHa, 4 h
HT-29 [6] = assay: Cytotoxicity against human HT-29 cells after 4 hrs under strict hypoxic condition; format: functional, cell-based; details: Homo sapiens, HT-29, 4 h
HT-29 [7] = assay: Hypoxic cytotoxicity ratio, ratio of aerobic IC50 to anoxic IC50 for human HT-29 cells; format: functional
[8] = Solubility at 22 degC in culture medium in presence of 5% fetal calf serum; format: physicochemical; details: culture medium with 5% fetal calf serum; read-out: solubility
Method in brief: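 Solubility of the HCl salts is determined in culture medium containing 5% fetal calf serum at 22 °C.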

HT-29 [9] = assay: Drug diffusion coefficient in human HT-29 multicellular layer under 95% oxygen by liquid scintillation counting; format: ADME, cell-based
Method in brief: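 Tissue diffusion coefficient D measured in HT29 multicellular layers held under 95% O₂ to suppress bioreductive metabolism. Reported as ×10⁻⁷ cm²s⁻¹.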

Compound	Activity (HT-29 [1]) [µM]	Activity (HT-29 [2]) [µM·h]	Activity (HT-29 [3]) [min⁻¹]	Ratio IC50 (SiHa [4])	IC50 (SiHa [5]) [µM]	IC50 (HT-29 [6]) [µM]	Ratio IC50 (HT-29 [7])	solubility [8] [mM]	D (HT-29 [9]) [cm²/s]
Nc1n[n+]([O-])c2cc3c(cc2[n+]1[O-])CCC3	7735	106	0.47	31	8.3	15.2	27	3	
[O-][n+]1nc(CCCN2CCOCC2)[n+]([O-])c2cc3c(cc21)CC(CO)C3 (centres undefined)	2533	24.4	0.9	206	1.8	2.4	121	48	
CCc1n[n+]([O-])c2cc3c(cc2[n+]1[O-])CC(CCO)C3 (centres undefined)	2641	41.3	0.54	86	2.9	7.7	102	2	
[O-][n+]1nc(CCCN2CCOCC2)[n+]([O-])c2cc3c(cc21)CCO3	986	27.6	0.31	43	5.1	8.9	25	51	
CCNc1n[n+]([O-])c2cc3c(cc2[n+]1[O-])CC(N(C)C)C3 (centres undefined)								46	
CN(C)CCNc1n[n+]([O-])c2c3c(ccc2[n+]1[O-])OCCC3	3124	46.1	0.59	66	0.7	4.1	14	47	
CC1Cc2cc3c(cc2C1)[n+]([O-])c(NCCCN1CCOCC1)n[n+]3[O-] (centres undefined)	1903	122.9	0.13	50	8.4	19	25	> 49	
Nc1n[n+]([O-])c2ccccc2[n+]1[O-] [TIRAPAZAMINE]	1698	24.3							4.04e-07
Nc1n[n+]([O-])c2cc3c(cc2[n+]1[O-])OCC3					23	117	4	0.1	
[O-][n+]1nc(NCCCN2CCOCC2)[n+]([O-])c2cc3c(cc21)CCCC3	3294	41.6	0.69	54	2.6	6.3	25	49	
CN(C)CCNc1n[n+]([O-])c2cc3c(cc2[n+]1[O-])CCCCC3	5404	30.6	1.52	88	1.2	5.2	54	> 53	
CCN(CC)CCNc1n[n+]([O-])c2cc3c(cc2[n+]1[O-])CCC3	4521	36.3	1.08	133	1.1	4.1	61	48	
CN(C)CCNc1n[n+]([O-])c2cc3c(cc2[n+]1[O-])OCC3	3000	43.3	0.6	128	1.9	5.2	46	49	
CCc1n[n+]([O-])c2cc3c(cc2[n+]1[O-])CC(CN1CCOCC1)C3 (centres undefined)	1544	24.1	0.54	62	2.4	4.8	31	43	
CCN(CC)CCNc1n[n+]([O-])c2c3c(ccc2[n+]1[O-])CCC3	3806	35.1	0.97	64	0.9	4.2	17	> 49	
COc1ccc2c(c1)[n+]([O-])c(NCCN(C)C)n[n+]2[O-]	1635	26.1	0.54				89		2.3e-07
